How the values were obtained:
[1] = Inhibition of recombinant Mycobacterium tuberculosis PTPB using pNPP as substrate by spectrophotometric method
Summary of the method: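 Recombinant enzyme made in-house. Substrate pNPP in 50 mM 3,3-dimethylglutarate buffer, pH 7.0, with 1 mM EDTA and 150 mM NaCl, at 25 °C, screened in 96-well format. p-Nitrophenol product read at 405 nm. Non-enzymatic pNPP hydrolysis was corrected using a control without enzyme.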

[2] = target: Tyrosine-protein phosphatase non-receptor type 13 (Homo sapiens, UniProt Q12923); test: Inhibition of recombinant FAP1 (unknown origin) using pNPP as substrate by spectrophotometric method
Summary of the method: (§1)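 Recombinant PTP prepared in-house, assayed with pNPP substrate in 50 mM 3,3-dimethylglutarate buffer pH 7.0 containing 1 mM EDTA and 150 mM NaCl at 25 °C, in 96-well format. p-Nitrophenol product was quantified by absorbance at 405 nm. Non-enzymatic pNPP hydrolysis was corrected using a no-enzyme control.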

[3] = target: T1, Tyrosine-protein phosphatase non-receptor type 1 (Homo sapiens, UniProt P18031); test: Inhibition of recombinant PTP1B (unknown origin) using pNPP as substrate by spectrophotometric method; summary of the method: as §1
T1 sequence (P18031 whole entry): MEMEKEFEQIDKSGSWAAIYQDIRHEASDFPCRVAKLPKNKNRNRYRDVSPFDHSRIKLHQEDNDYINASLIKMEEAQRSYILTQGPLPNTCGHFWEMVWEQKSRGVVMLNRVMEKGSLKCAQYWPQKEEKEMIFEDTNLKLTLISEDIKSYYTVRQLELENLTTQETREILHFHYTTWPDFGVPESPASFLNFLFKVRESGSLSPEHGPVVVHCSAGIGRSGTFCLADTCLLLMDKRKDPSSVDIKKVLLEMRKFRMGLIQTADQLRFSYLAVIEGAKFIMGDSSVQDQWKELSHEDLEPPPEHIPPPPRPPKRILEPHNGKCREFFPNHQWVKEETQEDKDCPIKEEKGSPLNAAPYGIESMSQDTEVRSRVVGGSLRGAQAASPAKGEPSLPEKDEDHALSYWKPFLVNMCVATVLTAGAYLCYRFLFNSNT

[4] = target: T2, Tyrosine-protein phosphatase non-receptor type 22 (Homo sapiens, UniProt Q9Y2R2); test: Inhibition of recombinant LYP (unknown origin) using pNPP as substrate by spectrophotometric method; summary of the method: as §1
T2 sequence (Q9Y2R2 whole entry): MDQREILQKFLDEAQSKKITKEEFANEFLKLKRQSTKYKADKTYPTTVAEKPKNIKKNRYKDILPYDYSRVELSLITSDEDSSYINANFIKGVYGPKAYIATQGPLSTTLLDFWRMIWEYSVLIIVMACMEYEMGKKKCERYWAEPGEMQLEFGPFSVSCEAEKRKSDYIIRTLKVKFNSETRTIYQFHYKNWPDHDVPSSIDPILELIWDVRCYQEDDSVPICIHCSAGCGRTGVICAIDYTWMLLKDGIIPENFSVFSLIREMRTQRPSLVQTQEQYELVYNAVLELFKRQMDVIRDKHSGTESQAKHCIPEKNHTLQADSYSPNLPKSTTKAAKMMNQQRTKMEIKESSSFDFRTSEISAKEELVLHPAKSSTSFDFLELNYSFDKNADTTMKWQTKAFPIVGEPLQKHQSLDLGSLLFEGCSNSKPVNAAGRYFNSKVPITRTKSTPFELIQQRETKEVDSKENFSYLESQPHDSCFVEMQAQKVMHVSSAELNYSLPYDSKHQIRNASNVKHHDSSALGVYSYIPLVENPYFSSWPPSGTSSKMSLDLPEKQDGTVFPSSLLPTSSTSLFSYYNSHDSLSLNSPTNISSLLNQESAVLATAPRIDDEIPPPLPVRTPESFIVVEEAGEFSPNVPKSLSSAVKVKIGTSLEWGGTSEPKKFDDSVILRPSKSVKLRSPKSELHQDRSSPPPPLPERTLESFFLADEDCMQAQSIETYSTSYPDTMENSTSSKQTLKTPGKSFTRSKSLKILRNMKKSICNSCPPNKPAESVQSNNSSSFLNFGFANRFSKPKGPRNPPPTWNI

[5] = target: T3, Receptor-type tyrosine-protein phosphatase C (Homo sapiens, UniProt P08575); test: Inhibition of recombinant CD45 (unknown origin) using pNPP as substrate by spectrophotometric method; summary of the method: as §1
T3 sequence (P08575 whole entry): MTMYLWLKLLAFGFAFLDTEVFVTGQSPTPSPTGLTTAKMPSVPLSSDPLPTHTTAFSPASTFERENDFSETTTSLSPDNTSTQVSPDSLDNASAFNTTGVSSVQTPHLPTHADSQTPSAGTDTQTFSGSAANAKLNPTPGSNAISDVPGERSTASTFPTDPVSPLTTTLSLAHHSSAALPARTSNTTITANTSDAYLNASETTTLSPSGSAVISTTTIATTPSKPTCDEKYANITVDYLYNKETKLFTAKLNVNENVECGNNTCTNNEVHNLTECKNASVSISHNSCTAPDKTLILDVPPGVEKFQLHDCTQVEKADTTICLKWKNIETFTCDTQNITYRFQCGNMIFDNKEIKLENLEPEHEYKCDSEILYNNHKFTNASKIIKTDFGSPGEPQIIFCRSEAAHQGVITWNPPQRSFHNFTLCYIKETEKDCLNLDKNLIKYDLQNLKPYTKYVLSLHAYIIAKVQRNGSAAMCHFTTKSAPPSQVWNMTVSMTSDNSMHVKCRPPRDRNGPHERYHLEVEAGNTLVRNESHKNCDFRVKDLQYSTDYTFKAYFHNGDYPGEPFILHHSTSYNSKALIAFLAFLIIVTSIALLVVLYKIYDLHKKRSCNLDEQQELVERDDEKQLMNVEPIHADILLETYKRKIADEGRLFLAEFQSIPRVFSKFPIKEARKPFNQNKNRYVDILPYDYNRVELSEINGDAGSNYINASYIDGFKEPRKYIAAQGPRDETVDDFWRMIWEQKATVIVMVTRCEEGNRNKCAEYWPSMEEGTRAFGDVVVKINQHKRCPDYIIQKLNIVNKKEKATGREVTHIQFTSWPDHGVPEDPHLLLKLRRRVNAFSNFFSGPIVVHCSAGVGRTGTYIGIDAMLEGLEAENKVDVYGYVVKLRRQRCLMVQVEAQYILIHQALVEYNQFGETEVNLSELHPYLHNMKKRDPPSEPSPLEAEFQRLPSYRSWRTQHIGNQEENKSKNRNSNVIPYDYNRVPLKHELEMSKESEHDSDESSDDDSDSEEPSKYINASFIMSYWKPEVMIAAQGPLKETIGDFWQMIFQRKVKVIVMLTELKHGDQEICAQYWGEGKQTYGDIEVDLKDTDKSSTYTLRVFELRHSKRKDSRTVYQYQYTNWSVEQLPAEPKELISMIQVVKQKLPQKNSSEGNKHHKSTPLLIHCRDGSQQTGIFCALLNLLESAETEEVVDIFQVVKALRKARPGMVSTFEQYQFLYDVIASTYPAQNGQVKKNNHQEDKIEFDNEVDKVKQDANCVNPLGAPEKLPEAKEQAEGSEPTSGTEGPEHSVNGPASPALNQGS

[6] = target: T4, Tyrosine-protein phosphatase non-receptor type 11 (Homo sapiens, UniProt Q06124); test: Inhibition of recombinant SHP2 (unknown origin) using pNPP as substrate by spectrophotometric method; summary of the method: as §1
T4 sequence (Q06124 whole entry): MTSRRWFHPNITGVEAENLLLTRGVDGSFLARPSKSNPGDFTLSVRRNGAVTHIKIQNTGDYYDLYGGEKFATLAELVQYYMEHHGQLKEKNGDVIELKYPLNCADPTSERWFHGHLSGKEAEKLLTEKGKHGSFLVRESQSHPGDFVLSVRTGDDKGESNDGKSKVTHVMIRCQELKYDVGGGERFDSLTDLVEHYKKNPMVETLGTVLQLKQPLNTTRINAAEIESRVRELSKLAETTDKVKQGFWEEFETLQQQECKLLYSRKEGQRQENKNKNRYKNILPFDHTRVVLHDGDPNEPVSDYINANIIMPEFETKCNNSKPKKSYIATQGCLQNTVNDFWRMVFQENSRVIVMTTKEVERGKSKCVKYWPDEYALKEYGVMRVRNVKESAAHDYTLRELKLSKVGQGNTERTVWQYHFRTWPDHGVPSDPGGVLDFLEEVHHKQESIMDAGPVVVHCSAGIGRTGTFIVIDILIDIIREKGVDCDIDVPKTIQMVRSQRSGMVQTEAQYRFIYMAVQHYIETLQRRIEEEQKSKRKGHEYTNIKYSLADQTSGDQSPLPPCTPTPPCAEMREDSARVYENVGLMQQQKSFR

Tyrosine-protein phosphatase non-receptor type 13, sequence (Q12923 whole entry): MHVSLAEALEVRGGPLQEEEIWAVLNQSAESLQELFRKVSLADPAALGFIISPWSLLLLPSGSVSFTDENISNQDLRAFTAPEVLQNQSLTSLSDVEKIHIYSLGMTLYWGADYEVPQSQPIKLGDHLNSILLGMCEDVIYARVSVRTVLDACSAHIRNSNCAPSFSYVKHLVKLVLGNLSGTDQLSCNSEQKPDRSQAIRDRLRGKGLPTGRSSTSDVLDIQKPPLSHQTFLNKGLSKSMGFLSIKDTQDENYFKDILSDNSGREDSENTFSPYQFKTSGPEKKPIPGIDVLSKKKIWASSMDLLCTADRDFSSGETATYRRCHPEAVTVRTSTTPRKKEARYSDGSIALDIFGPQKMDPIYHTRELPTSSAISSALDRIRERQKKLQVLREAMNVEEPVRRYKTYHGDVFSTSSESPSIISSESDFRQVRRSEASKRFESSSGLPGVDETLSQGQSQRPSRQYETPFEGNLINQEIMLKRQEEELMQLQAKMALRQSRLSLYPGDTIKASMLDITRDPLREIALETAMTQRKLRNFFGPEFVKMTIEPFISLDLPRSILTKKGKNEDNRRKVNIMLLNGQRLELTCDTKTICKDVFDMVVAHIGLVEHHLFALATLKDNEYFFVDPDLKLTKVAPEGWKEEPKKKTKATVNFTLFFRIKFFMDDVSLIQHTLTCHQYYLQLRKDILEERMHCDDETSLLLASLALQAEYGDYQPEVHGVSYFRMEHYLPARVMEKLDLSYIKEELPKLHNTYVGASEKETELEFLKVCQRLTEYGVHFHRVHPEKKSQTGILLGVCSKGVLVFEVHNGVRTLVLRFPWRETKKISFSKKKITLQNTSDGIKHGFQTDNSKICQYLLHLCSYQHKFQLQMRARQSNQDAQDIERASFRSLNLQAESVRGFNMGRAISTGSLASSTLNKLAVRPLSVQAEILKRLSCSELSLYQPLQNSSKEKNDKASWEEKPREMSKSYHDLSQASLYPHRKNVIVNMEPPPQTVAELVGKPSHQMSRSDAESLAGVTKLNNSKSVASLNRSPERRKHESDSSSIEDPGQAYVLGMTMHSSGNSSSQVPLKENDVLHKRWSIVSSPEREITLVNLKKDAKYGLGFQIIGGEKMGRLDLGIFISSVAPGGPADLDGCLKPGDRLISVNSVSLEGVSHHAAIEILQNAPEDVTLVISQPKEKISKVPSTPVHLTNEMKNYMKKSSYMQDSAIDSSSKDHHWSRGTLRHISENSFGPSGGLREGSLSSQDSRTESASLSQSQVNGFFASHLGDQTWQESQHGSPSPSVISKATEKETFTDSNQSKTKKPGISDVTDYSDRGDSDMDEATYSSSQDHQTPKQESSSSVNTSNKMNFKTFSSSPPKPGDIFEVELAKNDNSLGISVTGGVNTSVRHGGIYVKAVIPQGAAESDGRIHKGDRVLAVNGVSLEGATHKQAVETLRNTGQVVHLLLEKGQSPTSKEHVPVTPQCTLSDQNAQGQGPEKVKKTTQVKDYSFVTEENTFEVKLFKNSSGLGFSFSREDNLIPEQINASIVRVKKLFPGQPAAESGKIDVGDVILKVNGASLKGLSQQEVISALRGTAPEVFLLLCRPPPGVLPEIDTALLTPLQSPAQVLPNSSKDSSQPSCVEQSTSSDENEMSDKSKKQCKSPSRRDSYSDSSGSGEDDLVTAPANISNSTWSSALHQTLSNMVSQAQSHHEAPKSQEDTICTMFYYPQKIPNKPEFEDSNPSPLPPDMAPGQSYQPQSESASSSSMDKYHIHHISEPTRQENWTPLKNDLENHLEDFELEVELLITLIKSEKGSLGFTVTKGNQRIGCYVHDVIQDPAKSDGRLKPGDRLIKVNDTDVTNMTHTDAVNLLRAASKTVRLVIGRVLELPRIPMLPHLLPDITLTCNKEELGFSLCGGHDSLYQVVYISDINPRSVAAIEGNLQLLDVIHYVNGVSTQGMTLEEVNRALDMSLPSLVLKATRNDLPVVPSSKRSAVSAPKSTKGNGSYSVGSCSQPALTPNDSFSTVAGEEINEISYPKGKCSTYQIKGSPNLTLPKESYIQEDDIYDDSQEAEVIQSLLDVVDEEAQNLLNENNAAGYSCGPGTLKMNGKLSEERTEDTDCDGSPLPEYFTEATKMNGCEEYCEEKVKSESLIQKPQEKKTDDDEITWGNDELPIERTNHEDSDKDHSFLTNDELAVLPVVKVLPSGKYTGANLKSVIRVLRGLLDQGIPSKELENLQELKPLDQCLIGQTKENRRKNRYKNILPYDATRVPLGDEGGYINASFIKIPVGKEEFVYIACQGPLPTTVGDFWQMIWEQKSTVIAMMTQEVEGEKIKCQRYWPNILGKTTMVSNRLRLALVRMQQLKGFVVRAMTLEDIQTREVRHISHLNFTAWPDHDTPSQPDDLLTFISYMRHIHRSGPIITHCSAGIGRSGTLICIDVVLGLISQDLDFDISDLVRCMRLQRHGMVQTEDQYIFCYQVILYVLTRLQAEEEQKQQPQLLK

## CCCNC(=O)COc1ccc2cc(C(O)(C(F)(F)F)C(F)(F)F)c(O)cc2c1
[1]
  IC50: > 20 µM
[2]
  IC50: > 20 µM
[3]
  IC50: > 20 µM
[4]
  IC50: > 20 µM
[5]
  IC50: > 20 µM
[6]
  IC50: > 20 µM

## O=C(COc1ccc2cc(C(O)(C(F)(F)F)C(F)(F)F)c(O)cc2c1)NCc1ccc(F)cc1
[1]
  IC50: > 20 µM
[2]
  IC50: > 20 µM
[3]
  IC50: > 20 µM
[4]
  IC50: > 20 µM
[5]
  IC50: > 20 µM
[6]
  IC50: > 20 µM

## O=C(COc1ccc2cc(C(O)(C(F)(F)F)C(F)(F)F)c(O)cc2c1)Nc1nc2ccccc2s1
[1]
  IC50: 2.6 µM
[2]
  IC50: 9.9 µM
[3]
  IC50: > 20 µM
[4]
  IC50: 14.3 µM
[5]
  IC50: 10.9 µM
[6]
  IC50: 12.8 µM

## O=C(COc1ccc2cc(C(O)(C(F)(F)F)C(F)(F)F)c(O)cc2c1)Nc1ccc(-c2ccccc2)cc1
[1]
  IC50: 4.8 µM
[2]
  IC50: 2.8 µM
[3]
  IC50: > 20 µM
[4]
  IC50: > 20 µM
[5]
  IC50: 3.4 µM
[6]
  IC50: 3.5 µM
